Source: ChEMBL document CHEMBL4390662, “Design, synthesis and biological evaluation of novel α-acyloxy carboxamides via Passerini reaction as caspase 3/7 activators” (Eur J Med Chem, 2019)
Values after ≈ are worked out from the molar mass of the structure shown. Active and inactive are the calls of the source. The calls are words filed in the database; no cut-off is given here.

Columns and labels:
[1] = Selectivity index, ratio of IC50 for human WI38 cells to IC50 for mouse NFS60 cells
Procedure, shortened: (§1)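 SI calculated as IC50 on normal Wi-38 fibroblasts divided by IC50 on the cancer cell line. Both came from 72 h MTT assays.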

[2] = system: HepG2; assay: Cytotoxicity against human HepG2 cells assessed as cell growth inhibition incubated for 72 hrs by MTT assay; type: functional, cell-based; settings: HepG2, 72 h
Procedure, shortened: (§2)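 Cells grown in RPMI-1640 with 10% FBS and seeded at 5×10^3 per well. After 24 h, serial concentrations given for 72 h at 37°C, 5% CO2. Then 5 mg/mL MTT stock added for 3 h, formazan dissolved in DMSO, A570 read. IC50 calculated from the curves.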

[3] = system: Escherichia coli; assay: Antimicrobial activity against Escherichia coli ATCC 25922 incubated for 24 hrs by agar well diffusion assay; type: functional
Procedure, shortened: (§3)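 Nutrient agar spread with 100 µL inoculum: bacteria at 1×10^8 CFU/mL, fungi at 1×10^6 CFU/mL. 10 mm wells loaded with 100 µL of compound in DMSO (final 1 mg/mL). Bacteria incubated 24 h at 37 °C, fungi 48 h at 28 °C. Inhibition zones measured in mm. Ciprofloxacin and fluconazole standards at 1 mg/mL, DMSO negative control.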

[4] = system: MCF7; assay: Cytotoxicity against human MCF7 cells assessed as cell growth inhibition incubated for 72 hrs by MTT assay; type: functional, cell-based; settings: MCF7, 72 h; procedure, shortened: as §2
[5] = system: WI-38; assay: Cytotoxicity against human WI38 cells assessed as cell growth inhibition incubated for 72 hrs by MTT assay; type: cell-based; settings: for IC50: Homo sapiens, WI-38, 72 h; for EC100: human, wi-38, 72 h
Procedure, shortened: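 Wi-38 fibroblasts grown in DMEM with 10% FBS and seeded at 5×10^3 per well. Attachment 24 h, then serial concentrations for 72 h at 37°C, 5% CO2. MTT stock (5 mg/mL) added for 3 h at 37°C, DMSO solubilization, absorbance at 570 nm. IC50 estimated.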

[6] = system: Pseudomonas aeruginosa; assay: Antimicrobial activity against Pseudomonas aeruginosa ATCC 27853 incubated for 24 hrs by agar well diffusion assay; type: functional; procedure, shortened: as §3
[7] = system: Enterococcus faecalis; assay: Antimicrobial activity against Enterococcus faecalis ATCC 29212 incubated for 24 hrs by agar well diffusion assay; type: functional; procedure, shortened: as §3
[8] = Selectivity index, ratio of IC50 for human WI38 cells to IC50 for human HepG2 cells; type: toxicity; settings: WI38 cells versus HepG2 cells, read-out: Ratio IC50; procedure, shortened: as §1
[9] = system: NFS-60; assay: Cytotoxicity against mouse NFS60 cells assessed as cell growth inhibition incubated for 72 hrs by MTT assay; type: functional, cell-based; settings: NFS-60, 72 h; procedure, shortened: as §2
[10] = system: Staphylococcus aureus; assay: Antimicrobial activity against Staphylococcus aureus ATCC 25923 incubated for 24 hrs by agar well diffusion assay; type: functional; procedure, shortened: as §3
[11] = system: MCF7; assay: Potency index, ratio of doxorubicin IC50 to test compound IC50 against human MCF7 cells; type: functional
[12] = Selectivity index, ratio of IC50 for human WI38 cells to IC50 for human MCF7 cells; type: toxicity; settings: WI38 cells versus MCF7 cells, read-out: Ratio IC50; procedure, shortened: as §1
[13] = system: Candida albicans; assay: Antimicrobial activity against Candida albicans ATCC 90028 incubated for 48 hrs by agar well diffusion assay; type: functional; procedure, shortened: as §3
[14] = system: Staphylococcus aureus; assay: Antimicrobial activity against Staphylococcus aureus ATCC 25923 incubated for 24 hrs by microdilution assay; type: functional
Procedure, shortened: (§4)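 Two-fold serial dilutions of test solutions made in Mueller Hinton broth and inoculated. Incubated at 37°C for 24 h. MIC taken as the lowest concentration with no growth. Ciprofloxacin is the antibacterial reference, fluconazole the antifungal one, and DMSO the blank.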

[15] = system: Candida albicans; assay: Antimicrobial activity against Candida albicans ATCC 90028 incubated for 24 hrs by microdilution assay; type: functional; procedure, shortened: as §4
[16] = system: Escherichia coli; assay: Antimicrobial activity against Escherichia coli ATCC 25922 incubated for 24 hrs by microdilution assay; type: functional; procedure, shortened: as §4

Cc1ccc(C(=O)OC2(C(=O)Nc3ccc([N+](=O)[O-])cc3)CCCCC2)cc1
Ratio IC50 [1]: 0.704 | IC50 [2]: 61.2 nM | diameter of the inhibition zone (DIZ) [3]: inactive | IC50 [4]: 9.8 nM | IC50 [5]: 32 nM | EC100 [5]: 0.0064 µM | diameter of the inhibition zone (DIZ) [6]: inactive | diameter of the inhibition zone (DIZ) [7]: inactive | selectivity ratio [8]: 0.522 | IC50 [9]: 45.4 nM | diameter of the inhibition zone (DIZ) [10]: inactive | Ratio IC50 [11]: 2 - 4 | selectivity ratio [12]: 3.27 | diameter of the inhibition zone (DIZ) [13]: inactive

CCOC1(Nc2ccc([N+](=O)[O-])cc2)C(=O)c2ccccc2C1=O
Ratio IC50 [1]: 1.69 | IC50 [2]: 38.9 nM | diameter of the inhibition zone (DIZ) [3]: inactive | IC50 [4]: 34.9 nM | IC50 [5]: 47 nM | EC100 [5]: 0.0285 µM | MIC ([14]; ATCC 25923, 24 h): 1570 µM (≈ 512 µg/mL) | diameter of the inhibition zone (DIZ) [6]: 16 mm | diameter of the inhibition zone (DIZ) [7]: 13 mm | selectivity ratio [8]: 1.21 | MIC [15]: inactive | IC50 [9]: 27.8 nM | diameter of the inhibition zone (DIZ) [10]: 12 mm | selectivity ratio [12]: 1.35 | diameter of the inhibition zone (DIZ) [13]: inactive | MIC [16]: inactive

O=COC1(C(=O)Nc2ccc([N+](=O)[O-])cc2)CCCCC1
Ratio IC50 [1]: 1.369 | IC50 [2]: 34.1 nM | diameter of the inhibition zone (DIZ) [3]: 15 mm | IC50 [4]: 35.4 nM | IC50 [5]: 46.3 nM | EC100 [5]: 0.0271 µM | MIC [14]: inactive | diameter of the inhibition zone (DIZ) [6]: 18 mm | diameter of the inhibition zone (DIZ) [7]: 12 mm | selectivity ratio [8]: 1.36 | MIC [15]: inactive | IC50 [9]: 33.8 nM | diameter of the inhibition zone (DIZ) [10]: inactive | selectivity ratio [12]: 1.31 | diameter of the inhibition zone (DIZ) [13]: inactive | MIC ([16]; ATCC 25922, 24 h): 3500 µM (≈ 1020 µg/mL)

O=C(O)c1cn(C2CC2)c2cc(N3CCNCC3)c(F)cc2c1=O [CIPROFLOXACIN]
diameter of the inhibition zone (DIZ) [3]: 43 mm | MIC ([14]; ATCC 25923, 24 h): 6 µM (≈ 1.99 µg/mL) | diameter of the inhibition zone (DIZ) [6]: 40 mm | diameter of the inhibition zone (DIZ) [7]: 24 mm | diameter of the inhibition zone (DIZ) [10]: 26 mm | MIC ([16]; ATCC 25922, 24 h): 3 µM (≈ 0.994 µg/mL)

COc1ccc(C(=O)OC2(C(=O)Nc3ccc([N+](=O)[O-])cc3)CCCCC2)cc1
Ratio IC50 [1]: 1.031 | IC50 [2]: 57.1 nM | diameter of the inhibition zone (DIZ) [3]: 12 mm | IC50 [4]: 41.2 nM | IC50 [5]: 40 nM | EC100 [5]: 0.0178 µM | MIC [14]: inactive | diameter of the inhibition zone (DIZ) [6]: 12 mm | diameter of the inhibition zone (DIZ) [7]: inactive | selectivity ratio [8]: 0.7 | MIC [15]: inactive | IC50 [9]: 38.8 nM | diameter of the inhibition zone (DIZ) [10]: inactive | selectivity ratio [12]: 0.97 | diameter of the inhibition zone (DIZ) [13]: inactive | MIC ([16]; ATCC 25922, 24 h): 2570 µM (≈ 1020 µg/mL)

O=C(OC1(C(=O)Nc2ccc([N+](=O)[O-])cc2)CCCCC1)c1ccccc1[N+](=O)[O-]
Ratio IC50 [1]: 1.84 | IC50 [2]: 44 nM | diameter of the inhibition zone (DIZ) [3]: 12 mm | IC50 [4]: 14.7 nM | IC50 [5]: 34.6 nM | EC100 [5]: 0.0067 µM | MIC [14]: inactive | diameter of the inhibition zone (DIZ) [6]: 14 mm | diameter of the inhibition zone (DIZ) [7]: inactive | selectivity ratio [8]: 0.786 | MIC [15]: inactive | IC50 [9]: 18.8 nM | diameter of the inhibition zone (DIZ) [10]: inactive | selectivity ratio [12]: 2.35 | diameter of the inhibition zone (DIZ) [13]: inactive | MIC ([16]; ATCC 25922, 24 h): 2480 µM (≈ 1020 µg/mL)

OC(Cn1cncn1)(Cn1cncn1)c1ccc(F)cc1F [FLUCONAZOLE]
MIC ([15]; ATCC 90028, 24 h): 1 µM (≈ 0.306 µg/mL) | diameter of the inhibition zone (DIZ) [13]: 29 mm

O=C1OC2(CCCCC2)C(=O)N1c1ccc([N+](=O)[O-])cc1
Ratio IC50 [1]: 3.897 | IC50 [2]: 9.4 nM | diameter of the inhibition zone (DIZ) [3]: 15 mm | IC50 [4]: 6.5 nM | IC50 [5]: 35 nM | EC100 [5]: 0.006 µM | MIC [14]: inactive | diameter of the inhibition zone (DIZ) [6]: 15 mm | diameter of the inhibition zone (DIZ) [7]: inactive | selectivity ratio [8]: 3.72 | MIC [15]: inactive | IC50 [9]: 8.98 nM | diameter of the inhibition zone (DIZ) [10]: inactive | Ratio IC50 [11]: 2 - 4 | selectivity ratio [12]: 5.38 | diameter of the inhibition zone (DIZ) [13]: inactive | MIC ([16]; ATCC 25922, 24 h): 3530 µM (≈ 1020 µg/mL)

O=C(Nc1ccc([N+](=O)[O-])cc1)C1(O)CCCCC1
Ratio IC50 [1]: 1.705 | IC50 [2]: 648 nM | diameter of the inhibition zone (DIZ) [3]: 12 mm | IC50 [4]: 664 nM | IC50 [5]: 1220 nM | EC100 [5]: 0.53 µM | MIC [14]: inactive | diameter of the inhibition zone (DIZ) [6]: inactive | diameter of the inhibition zone (DIZ) [7]: inactive | selectivity ratio [8]: 1.88 | MIC ([15]; ATCC 90028, 24 h): 1040 µM (≈ 275 µg/mL) | IC50 [9]: 716 nM | diameter of the inhibition zone (DIZ) [10]: inactive | selectivity ratio [12]: 1.84 | diameter of the inhibition zone (DIZ) [13]: 15 mm | MIC [16]: inactive

O=C(OC1(C(=O)Nc2ccc([N+](=O)[O-])cc2)CCCCC1)c1ccc(Cl)cc1
Ratio IC50 [1]: 34.466 | IC50 [2]: 21.8 nM | diameter of the inhibition zone (DIZ) [3]: 14 mm | IC50 [4]: 15 nM | IC50 [5]: 355 nM | EC100 [5]: 0.1128 µM | MIC [14]: inactive | diameter of the inhibition zone (DIZ) [6]: 16 mm | diameter of the inhibition zone (DIZ) [7]: 13 mm | selectivity ratio [8]: 16.3 | MIC [15]: inactive | IC50 [9]: 10.3 nM | diameter of the inhibition zone (DIZ) [10]: inactive | selectivity ratio [12]: 23.7 | diameter of the inhibition zone (DIZ) [13]: inactive | MIC ([16]; ATCC 25922, 24 h): 1270 µM (≈ 512 µg/mL)

CC(=O)Oc1ccccc1C(=O)OC1(C(=O)Nc2ccc([N+](=O)[O-])cc2)CCCCC1
Ratio IC50 [1]: 4.283 | IC50 [2]: 17.7 nM | diameter of the inhibition zone (DIZ) [3]: 16 mm | IC50 [4]: 16.9 nM | IC50 [5]: 48.4 nM | EC100 [5]: 0.0355 µM | MIC [14]: inactive | diameter of the inhibition zone (DIZ) [6]: 16 mm | diameter of the inhibition zone (DIZ) [7]: inactive | selectivity ratio [8]: 2.73 | MIC [15]: inactive | IC50 [9]: 11.3 nM | diameter of the inhibition zone (DIZ) [10]: inactive | selectivity ratio [12]: 2.86 | diameter of the inhibition zone (DIZ) [13]: inactive | MIC ([16]; ATCC 25922, 24 h): 2400 µM (≈ 1020 µg/mL)

COC1(Nc2ccc([N+](=O)[O-])cc2)C(=O)c2ccccc2C1=O
Ratio IC50 [1]: 1.637 | IC50 [2]: 36 nM | diameter of the inhibition zone (DIZ) [3]: 14 mm | IC50 [4]: 25.4 nM | IC50 [5]: 53.7 nM | EC100 [5]: 0.043 µM | MIC [14]: inactive | diameter of the inhibition zone (DIZ) [6]: 14 mm | diameter of the inhibition zone (DIZ) [7]: inactive | selectivity ratio [8]: 1.49 | MIC [15]: inactive | IC50 [9]: 32.8 nM | diameter of the inhibition zone (DIZ) [10]: inactive | selectivity ratio [12]: 2.11 | diameter of the inhibition zone (DIZ) [13]: inactive | MIC ([16]; ATCC 25922, 24 h): 3280 µM (≈ 1020 µg/mL)
